We go through eleven molecules from ChEMBL document CHEMBL3797125, “Discovery of GluN2A-Selective NMDA Receptor Positive Allosteric Modulators (PAMs): Tuning Deactivation Kinetics via Structure-Based Design” (J Med Chem, 2016).

Molecules are shown by their SMILES. Active and inactive are the calls of the source. No cut-off for these calls is given here. Some results are limits rather than exact numbers.

The target in series [1] is T1, Glutamate NMDA receptor; GRIN1/GRIN2A (Homo sapiens, UniProt Q05586+Q12879). The experiment in a line: Positive allosteric modulation of GluN1/GluN2A NMDAR (unknown origin) expressed in Dox-inducible cells at 125 uM measured every 5 mins by BD calcium indicator dye based-fluorescence analysis in presence of glutamate/glycine. The format is cell-based. The method, boiled down: (§1)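 GluN2A-containing NMDAR cell line, harvested, seeded, doxycycline 2 µg/mL overnight with 500 µM ketamine for protection, then washed and loaded with calcium dye for 50 min. Compound added at 2x concentration in 2x EC30 Glu (EC30 set daily from Glu dose-response); saturating Gly throughout; fluorescence recorded over 5 min.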

In series [2] the target is T1, Glutamate NMDA receptor; GRIN1/GRIN2A. Description: Positive allosteric modulation of GluN1/GluN2A NMDAR (unknown origin) expressed in Dox-inducible cells measured every 5 mins by BD calcium indicator dye based-fluorescence analysis in presence of glutamate/glycine. It is filed as cell-based. The method in brief:
as §1

In series [3] the target is T2, Glutamate receptor 2 (Homo sapiens, UniProt P42262). Description: Positive allosteric modulation of human GluA2 AMPAR flip isomer expressed in Dox-inducible cells at 125 uM measured every 5 mins by BD calcium indicator dye based-fluorescence analysis in presence of glutamate. The format is cell-based.
T2 sequence (P42262 whole entry): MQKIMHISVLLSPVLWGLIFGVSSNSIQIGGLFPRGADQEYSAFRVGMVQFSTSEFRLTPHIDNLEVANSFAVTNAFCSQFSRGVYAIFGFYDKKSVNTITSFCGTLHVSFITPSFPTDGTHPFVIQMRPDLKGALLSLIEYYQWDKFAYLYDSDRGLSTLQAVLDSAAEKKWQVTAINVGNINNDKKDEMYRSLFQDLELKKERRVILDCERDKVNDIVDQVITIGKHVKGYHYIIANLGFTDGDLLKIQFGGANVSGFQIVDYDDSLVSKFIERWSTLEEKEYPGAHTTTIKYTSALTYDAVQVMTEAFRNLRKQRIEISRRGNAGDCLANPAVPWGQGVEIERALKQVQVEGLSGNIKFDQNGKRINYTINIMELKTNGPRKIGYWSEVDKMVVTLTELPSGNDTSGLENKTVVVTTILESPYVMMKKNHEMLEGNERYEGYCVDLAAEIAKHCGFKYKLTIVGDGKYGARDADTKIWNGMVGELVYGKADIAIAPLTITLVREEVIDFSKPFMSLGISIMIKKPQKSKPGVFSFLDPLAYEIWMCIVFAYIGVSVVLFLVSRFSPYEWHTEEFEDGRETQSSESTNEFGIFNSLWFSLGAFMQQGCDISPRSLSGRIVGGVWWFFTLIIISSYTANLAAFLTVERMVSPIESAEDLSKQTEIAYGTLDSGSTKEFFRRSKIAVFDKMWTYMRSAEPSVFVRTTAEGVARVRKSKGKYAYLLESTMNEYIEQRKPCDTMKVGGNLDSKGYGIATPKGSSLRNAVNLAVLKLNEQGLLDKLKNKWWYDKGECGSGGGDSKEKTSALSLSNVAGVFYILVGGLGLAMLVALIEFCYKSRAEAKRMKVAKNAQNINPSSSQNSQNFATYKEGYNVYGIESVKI
A further series deals with human MDR1 (P-gp). The experiment in a line: Efflux ratio of permeability from basolateral to apical over apical to basolateral side in MDCK cells expressing human MDR1. The format is ADME, cell-based, Canis lupus familiaris. Particulars: dog.
Series [4] has as its target T2, Glutamate receptor 2. The experiment in a line: Positive allosteric modulation of human GluA2 AMPAR flop isomer expressed in Dox-inducible cells at 125 uM measured every 5 mins by BD calcium indicator dye based-fluorescence analysis in presence of glutamate. It is filed as cell-based.
In series [5] the target is T1, Glutamate NMDA receptor; GRIN1/GRIN2A. Description: Positive allosteric modulation of GluN1/GluN2A NMDAR (unknown origin) expressed in CHO cells assessed as slowing of deactivation kinetics at 100 uM by whole-cell voltage clamp electrophysiological analysis. It is filed as cell-based. The method, boiled down: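 Automated patch clamp of CHO cells expressing GluN1/GluN2A; sealed in high Mg2+ buffer, recorded whole-cell in zero Mg2+. Preincubation with PAM at 100 µM (or DMSO) plus 100 µM glycine for several minutes, then rapid switch to 100 µM glutamate and back. Tau from monoexponential fit of current decay; fold deactivation = PAM tau / vehicle tau.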

A short description of series [6]: Half life in mouse at 0.3 mg/kg, iv. The format is ADME, organism-based. Conditions: in vivo.
A short description of series [7]: Blood clearance in mouse at 0.3 mg/kg, iv. It is filed as ADME, organism-based.
The nature of series [8]: Oral bioavailability in mouse at 10 mg/kg. The format is ADME, organism-based. Conditions: in vivo.
For series [9], the target named is Ionotropic glutamate receptor NMDA 1/2D (Homo sapiens, UniProt O15399+Q05586). The experiment in a line: Positive allosteric modulation of GluN1/GluN2D NMDAR (unknown origin) expressed in Dox-inducible cells by BD calcium indicator dye based-fluorescence analysis in presence of glutamate/glycine.
Ionotropic glutamate receptor NMDA 1/2D, sequence (O15399 whole entry, other chains not shown): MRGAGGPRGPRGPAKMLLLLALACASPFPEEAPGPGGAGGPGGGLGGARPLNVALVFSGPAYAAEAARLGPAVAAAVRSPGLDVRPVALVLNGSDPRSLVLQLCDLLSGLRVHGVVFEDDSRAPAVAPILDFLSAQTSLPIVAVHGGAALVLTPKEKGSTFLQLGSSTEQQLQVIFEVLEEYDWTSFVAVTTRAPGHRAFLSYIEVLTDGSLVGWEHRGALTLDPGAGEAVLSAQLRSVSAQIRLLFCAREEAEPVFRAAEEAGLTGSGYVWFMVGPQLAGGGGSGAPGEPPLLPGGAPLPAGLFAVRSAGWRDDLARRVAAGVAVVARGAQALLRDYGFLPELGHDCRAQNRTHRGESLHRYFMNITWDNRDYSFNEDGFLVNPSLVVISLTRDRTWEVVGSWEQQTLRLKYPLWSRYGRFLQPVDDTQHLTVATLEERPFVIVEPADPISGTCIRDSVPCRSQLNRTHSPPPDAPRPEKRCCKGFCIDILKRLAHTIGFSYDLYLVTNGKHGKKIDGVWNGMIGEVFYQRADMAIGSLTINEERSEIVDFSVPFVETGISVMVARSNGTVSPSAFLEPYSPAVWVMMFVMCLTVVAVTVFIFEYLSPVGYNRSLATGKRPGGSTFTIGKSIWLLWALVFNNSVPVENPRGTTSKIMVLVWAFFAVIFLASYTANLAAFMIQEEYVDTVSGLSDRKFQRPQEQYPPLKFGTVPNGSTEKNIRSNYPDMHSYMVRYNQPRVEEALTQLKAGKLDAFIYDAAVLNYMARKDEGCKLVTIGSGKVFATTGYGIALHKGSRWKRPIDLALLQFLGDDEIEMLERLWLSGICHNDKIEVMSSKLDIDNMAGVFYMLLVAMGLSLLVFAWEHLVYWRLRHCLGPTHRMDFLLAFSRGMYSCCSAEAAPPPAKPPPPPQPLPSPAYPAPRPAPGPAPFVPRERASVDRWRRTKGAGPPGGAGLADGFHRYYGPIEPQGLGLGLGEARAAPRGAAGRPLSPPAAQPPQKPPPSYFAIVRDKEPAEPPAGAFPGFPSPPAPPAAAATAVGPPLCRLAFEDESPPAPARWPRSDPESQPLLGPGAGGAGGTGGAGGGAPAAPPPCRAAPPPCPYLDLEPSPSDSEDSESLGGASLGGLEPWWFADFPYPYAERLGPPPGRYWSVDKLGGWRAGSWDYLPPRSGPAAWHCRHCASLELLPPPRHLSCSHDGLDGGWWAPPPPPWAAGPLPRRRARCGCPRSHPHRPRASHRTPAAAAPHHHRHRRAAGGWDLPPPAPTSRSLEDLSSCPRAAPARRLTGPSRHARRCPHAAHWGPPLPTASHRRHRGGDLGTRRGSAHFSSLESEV
The next series relates to Plasma. Description: Fraction unbound in mouse plasma at 10 mg/kg, po measured at 1 hr. Particulars: in vivo. The format is ADME, organism-based.
For series [10], the target named is T2, Glutamate receptor 2. Description: Positive allosteric modulation of human GluA2 AMPAR flip isomer expressed in Dox-inducible cells measured every 5 mins by BD calcium indicator dye based-fluorescence analysis in presence of glutamate. The format is cell-based.
The nature of series [11]: Plasma protein binding in mouse. The format is ADME, cell-free. Particulars: read-out: PPB (converted).
Series [12] has as its target Ionotropic glutamate receptor NMDA 1/2C (Homo sapiens, UniProt Q05586+Q14957). The experiment in a line: Positive allosteric modulation of GluN1/GluN2C NMDAR (unknown origin) expressed in Dox-inducible cells by BD calcium indicator dye based-fluorescence analysis in presence of glutamate/glycine.
A short description of series [13]: Protein binding in mouse brain. It is filed as ADME, tissue-based. Particulars: read-out: PB (converted).
Series [14] addresses T2, Glutamate receptor 2. Description: Positive allosteric modulation of human GluA2 AMPAR flop isomer expressed in Dox-inducible cells measured every 5 mins by BD calcium indicator dye based-fluorescence analysis in presence of glutamate. The format is cell-based.
The species named for series [15] is Homo sapiens. The experiment in a line: Selectivity ratio of EC50 for human GluA2 AMPAR flop isomer to EC50 for GluN1/GluN2A NMDAR (unknown origin) expressed in Dox-inducible cells. It is filed as cell-based.
Series [16] deals with Glutamate NMDA receptor; GRIN1/GRIN2B (Homo sapiens) (UniProt Q05586+Q13224). The experiment in a line: Positive allosteric modulation of GluN1/GluN2B NMDAR (unknown origin) expressed in Dox-inducible cells at 125 uM measured every 5 mins by BD calcium indicator dye based-fluorescence analysis in presence of glutamate/glycine. The format is cell-based. The method in brief:
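Doxycycline-induced (2 µg/mL, overnight, 500 µM ketamine) GluN2B-containing NMDAR cells, loaded with calcium dye for 50 min; compound added at 2x in 2x EC30 Glu, with saturating Gly; fluorescence recorded over 5 min. Max potentiation at 125 µM reported where no EC50 obtained; 30% denotes baseline (EC30 Glu).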

Series [17] is described as follows: Lipophilicity, logD of the compound at pH 7.4. The format is physicochemical. Particulars: buffer.
The target in series [18] is T1, Glutamate NMDA receptor; GRIN1/GRIN2A. Description: Positive allosteric modulation of GluN1/GluN2A NMDAR (unknown origin) expressed in CHO cells assessed as slowing of deactivation kinetics at 10 uM by whole-cell voltage clamp electrophysiological analysis. It is filed as cell-based.
The species entered for series [19] is Homo sapiens. The experiment in a line: Selectivity ratio of EC50 for human GluA2 AMPAR flip isomer to EC50 for GluN1/GluN2A NMDAR (unknown origin) expressed in Dox-inducible cells. It is filed as cell-based.

Ionotropic glutamate receptor NMDA 1/2C, sequence (Q14957 whole entry, other chains not shown): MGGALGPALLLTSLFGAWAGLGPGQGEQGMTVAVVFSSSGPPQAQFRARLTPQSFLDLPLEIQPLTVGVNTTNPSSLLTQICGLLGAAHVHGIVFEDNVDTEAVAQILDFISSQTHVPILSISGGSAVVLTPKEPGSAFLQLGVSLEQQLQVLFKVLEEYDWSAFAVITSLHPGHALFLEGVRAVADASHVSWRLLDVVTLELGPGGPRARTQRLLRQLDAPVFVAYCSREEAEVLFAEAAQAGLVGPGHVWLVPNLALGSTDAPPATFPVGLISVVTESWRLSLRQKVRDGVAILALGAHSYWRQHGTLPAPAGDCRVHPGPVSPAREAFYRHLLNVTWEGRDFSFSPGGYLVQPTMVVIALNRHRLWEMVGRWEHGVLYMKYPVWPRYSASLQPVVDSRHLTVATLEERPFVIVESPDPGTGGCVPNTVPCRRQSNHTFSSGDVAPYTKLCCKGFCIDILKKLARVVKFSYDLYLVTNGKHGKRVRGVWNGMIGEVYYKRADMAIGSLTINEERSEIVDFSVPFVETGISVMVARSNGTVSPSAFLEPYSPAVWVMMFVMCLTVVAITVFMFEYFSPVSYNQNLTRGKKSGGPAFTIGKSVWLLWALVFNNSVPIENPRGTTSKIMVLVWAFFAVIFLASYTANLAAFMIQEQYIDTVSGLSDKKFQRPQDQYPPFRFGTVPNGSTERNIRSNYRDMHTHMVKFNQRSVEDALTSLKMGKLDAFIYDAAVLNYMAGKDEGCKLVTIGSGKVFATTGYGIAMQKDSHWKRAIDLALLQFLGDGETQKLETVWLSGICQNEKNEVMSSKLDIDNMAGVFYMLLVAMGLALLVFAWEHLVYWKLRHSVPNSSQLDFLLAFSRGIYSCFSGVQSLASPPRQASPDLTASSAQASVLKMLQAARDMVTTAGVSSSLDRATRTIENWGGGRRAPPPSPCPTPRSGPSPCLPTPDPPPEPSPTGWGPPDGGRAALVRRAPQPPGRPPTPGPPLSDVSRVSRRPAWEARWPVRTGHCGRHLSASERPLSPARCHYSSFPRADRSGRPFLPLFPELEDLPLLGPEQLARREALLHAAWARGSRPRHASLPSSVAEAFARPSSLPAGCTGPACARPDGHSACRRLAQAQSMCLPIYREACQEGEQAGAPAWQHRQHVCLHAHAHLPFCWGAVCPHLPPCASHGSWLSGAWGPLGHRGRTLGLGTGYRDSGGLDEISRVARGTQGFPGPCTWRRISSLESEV

As for `CCNC(=O)c1c(C)sc2nc(COc3ccc(F)cc3)cc(=O)n12`, the %max in [1] was determined as 77%; at Glutamate receptor 2 [3], 11%; on Glutamate receptor 2 [4], 15%. Besides, the concentration for a half-maximal effect (EC50) (in general, the concentration giving half of the maximal effect) in series [2] worked out at 8.5 µM. Besides, the efflux ratio (as a rule, a quotient of directional permeabilities that is used to spot active efflux) in the series with human MDR1 (P-gp) was determined as 2. Besides, the result in [5] was inactive.
Turning to `N#C[C@@H]1C[C@H]1c1c(C(F)(F)F)sc2nc(Cn3nc(C(F)(F)F)cc3Cl)cc(=O)n12`, the half-life (in general, how long it takes for the measured level to halve) in series [6] is 4 h. For the same molecule, the clearance – broadly, the rate of elimination divided by the concentration – in series [7] amounted to 26 mL/min/kg. Moreover, the bioavailability – broadly, dose-corrected exposure relative to a reference, in per cent – in series [8] amounted to 24%. Also, the EC50 in [2] was 0.021 µM; in series [9] it was 6.2 µM; at Glutamate receptor 2 [10], 9.1 µM; in series [12], 7.4 µM; on Glutamate receptor 2 [14], 5.5 µM. Besides, the “Cp(f)” value in the series on Plasma is 17 nM. Besides, the fraction unbound in series [11] is 0.06; in series [13] it was 0.014. The values for the %max on Glutamate receptor 2 [3] and on Glutamate receptor 2 [4] were 84% and 88%, respectively. The efflux ratio in the series with human MDR1 (P-gp) stood at 1.1.
For the molecule `C=C(C)c1c(C)sc2nc(CN(CC)c3ccc(F)cc3)cc(=O)n12`, the Ratio EC50 in the series filed under Homo sapiens [15] is over 100. Moreover, the values for the %max (in series [1]; on Glutamate receptor 2 [3]; at Glutamate receptor 2 [4]) were 143%, 75% and 22%, respectively. Moreover, the concentration for a half-maximal effect (EC50) in series [2] came to 0.06 µM; on Glutamate receptor 2 [10] it was 43.1 µM; on Glutamate receptor 2 [14] it was 13 µM.
Turning to `CCN(Cc1cc(=O)n2nc(C)sc2n1)c1ccc(F)cc1`, the %max in series [16] turned out to be 48%; in series [1], 150%; on Glutamate receptor 2 [3] it was 92%; on Glutamate receptor 2 [4] it was 99%. The EC50 in series [2] was determined as 0.9 µM; at Glutamate receptor 2 [10], 3.3 µM; at Glutamate receptor 2 [14], 0.83 µM. The efflux ratio in the series on human MDR1 (P-gp) worked out at 1.4. For the same molecule, in [17], the logD (in general, the decadic logarithm of the distribution of all forms, ionised or not, between an organic phase and buffer at a given pH) was determined as 2.9.
Regarding `CCNC(=O)c1c(C)sc2nc(CN(CC)c3ccc(F)cc3)cc(=O)n12`, the %max worked out at 184% in [1], 10% on Glutamate receptor 2 [3] and 28% at Glutamate receptor 2 [4]. The concentration for a half-maximal effect (EC50) in [2] is 0.093 µM. The outcome in series [18] was Active. For the same molecule, in the series with human MDR1 (P-gp), the efflux ratio is 5.1.
As for `CCN(Cc1cc(=O)n2nc(C)sc2n1)c1ccccc1`, the %max was found to be 35% in series [16], 150% in series [1], 84% at Glutamate receptor 2 [3] and 95% on Glutamate receptor 2 [4]. Moreover, the EC50 in [2] was determined as 1.9 µM; on Glutamate receptor 2 [10], 7.5 µM; on Glutamate receptor 2 [14], 2 µM.
Consider `CCN(Cc1cc(=O)n2c(C(C)=O)c(C)sc2n1)c1ccc(F)cc1`, for which the Ratio EC50 in the series filed under Homo sapiens [15] turned out to be 100. Further, the %max is 173% in [1], 13% at Glutamate receptor 2 [3] and 55% at Glutamate receptor 2 [4]. In addition, the concentration for a half-maximal effect (EC50) turned out to be 0.088 µM in [2] and 9.4 µM on Glutamate receptor 2 [14]. In the series with human MDR1 (P-gp), the efflux ratio was determined as 1.1.
On to `CCNC(=O)c1c(C)sc2nc(Cn3nc(C(F)(F)F)cc3Cl)cc(=O)n12`, for which the figures for the %max (in series [1]; on Glutamate receptor 2 [3]; at Glutamate receptor 2 [4]) were 120%, 8% and 16%, respectively. Moreover, the EC50 stood at 0.436 µM in [2], 37 µM on Glutamate receptor 2 [10] and 73.2 µM on Glutamate receptor 2 [14]. For the same molecule, the Ratio EC50 in the series listed under Homo sapiens [19] amounted to 100. Besides, in the series on human MDR1 (P-gp), the efflux ratio worked out at 11.
On to `CCN(Cc1cc(=O)n2c(C(C)O)c(C)sc2n1)c1ccc(F)cc1` (racemic), for which the %max in series [1] amounted to 154%; at Glutamate receptor 2 [3], 37%; at Glutamate receptor 2 [4] it was 30%. Further, the results for the EC50 (in [2]; on Glutamate receptor 2 [10]; at Glutamate receptor 2 [14]) were 0.183 µM, 32.3 µM and 5.5 µM, respectively. Besides, the efflux ratio with human MDR1 (P-gp) stood at 0.6.
For `CCCCc1nn2c(=O)cc(CN(CC)c3ccccc3)nc2s1`, the %max amounted to 40% in [16], 91% in [1], 51% at Glutamate receptor 2 [3] and 71% at Glutamate receptor 2 [4]. The results for the 50% effective concentration (EC50) (in series [2]; at Glutamate receptor 2 [10]; on Glutamate receptor 2 [14]) were 9.34 µM, 35.2 µM and 23.7 µM, respectively.
Consider `CCN(Cc1cc(=O)n2cc(C)sc2n1)c1ccc(F)cc1`, for which the %max is 150% in series [1], 95% on Glutamate receptor 2 [3] and 93% at Glutamate receptor 2 [4]. The EC50 in [2] came to 0.312 µM; at Glutamate receptor 2 [10] it was 0.252 µM; at Glutamate receptor 2 [14], 0.245 µM. Moreover, the efflux ratio with human MDR1 (P-gp) was 1.
